Experimental data from different studies.
Each line is one published result; the experiments were not run side by side.

SMILES | test system | setting | endpoint | result
CC(C)[C@@H](CS(=O)(=O)C(C)C)N1C(=O)[C@@](C)(CC(=O)O)C[C@H](c2cccc(Cl)c2)[C@H]1c1ccc(Cl)cc1 | FVB mouse, brain | oral, 20 mg/kg | unbound tissue/plasma ratio | 0.005
COc1ccc2c(c1)CN(C(=O)CCN1CCC(Cc3ccccc3)CC1)CC[S@@+]2[O-] | male human, plasma | intravenous, 0.6 mg/kg, healthy volunteers | AUC(0-t) | 3180 ng·h/mL
COc1ccc(F)cc1C(=O)NCc1ccc(-c2nn([C@@H](C)C(F)(F)F)c(N)c2C(N)=O)cc1 | human, plasma | oral, 200 mg, single dose | AUC(0-inf) | 80800 ng·h/mL
COc1ccc(-c2c(Nc3ccccn3)[nH]c3c(C4=CCCCC4)c(-c4ccccc4)nn3c2=O)cc1 | human, plasma | oral, 400 mg once daily, multiple doses, steady state, patients | AUC(0-t) | 57300 ng·h/mL
CC(C)n1c(C2CCNCC2)nc2c([N+](=O)[O-])c(Br)c(Br)cc21 | human, plasma | oral, 125 mg, patients | AUC(0-t) | 1760 ng·h/mL
O=C(COc1ccc(Cl)cc1)NC12CC(c3nnc([C@H]4C[C@@H](OC(F)(F)F)C4)o3)(C1)C2 | human, plasma | oral, 200 mg, multiple doses, once daily, steady state, healthy volunteers | AUC | 242 µM·h
NCc1cc2c(cc1F)C(=O)N(C1CCC(=O)NC1=O)C2 (centres unmarked) | male cynomolgus monkey, plasma | oral, 0.3 mg/kg | Tmax | 2 h
CC(=O)N(C)[C@H]1CCN(C(=O)c2cnc3c(c2)C[C@](C)(c2ccc(F)cc2)N3)C1 | male human, plasma | oral, 15 mg, multiple doses, once daily, steady state | AUC(0-t) | 1.97 µM·h
